Source: PubChem (The Scripps Research Institute Molecular Screening Center)
In the library only some 2.3% were active in any assay of this set; here they are far more common.
OXTR agonist: human OXTR agonists, primary screen, fluorescence, CHO-OTR cells, Fluo-8 calcium; Oxytocin receptor (Homo sapiens), P30559; Fluo-8 calcium fluorescence; normalized: DMSO 0%, oxytocin 100%; activation, % at 3 µM; 320,000 compounds, 0.32% hits;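 active = activation above the mean of all tested compounds plus 3 SD, cutoff set per screening run, cut at about 20% in these data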;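 note: peak over basal fluorescence ratio from a 100 s FLIPR kinetic read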
Target sequence (P30559 whole entry, looked up): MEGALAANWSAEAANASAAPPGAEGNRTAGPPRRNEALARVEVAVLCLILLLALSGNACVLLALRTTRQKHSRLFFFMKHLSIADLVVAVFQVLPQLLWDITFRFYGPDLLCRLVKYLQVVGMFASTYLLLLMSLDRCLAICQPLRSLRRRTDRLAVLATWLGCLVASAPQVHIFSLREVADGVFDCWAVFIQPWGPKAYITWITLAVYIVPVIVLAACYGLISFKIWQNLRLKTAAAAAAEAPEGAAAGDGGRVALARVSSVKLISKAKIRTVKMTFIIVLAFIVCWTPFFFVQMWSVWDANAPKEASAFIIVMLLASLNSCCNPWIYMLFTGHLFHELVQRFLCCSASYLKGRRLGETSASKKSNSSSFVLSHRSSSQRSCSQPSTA
TAAR1 antagonist: human TAAR1 antagonists, primary screen, Fluo-8 calcium fluorescence, CHO RD-HGA16 cells; Trace amine-associated receptor 1 (Homo sapiens), Q96RJ0; antagonist; inhibition, % at 3 µM; 360,000 compounds, 1.5% hits; AID 624466, 2012;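 active = inhibition above a per-plate cutoff, the mean inhibition of test compounds on that plate plus 3 SD, cut at about 49% in these data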;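 note: 0% = DMSO plus EC80 beta-PEA response and 100% = DMSO alone without agonist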
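Test system – hTAAR1-expressing CHO RD-HGA16 cells, Gα16-coupled · Also added – β-PEA at EC80 concentration, post-compound challenge · Compound – 3 µM, single point · Incubation – dye loading 75 min at 37 °C, then 30 min room temperature · Measured by – Fluo-8 intracellular calcium dye fluorescence, real-time kinetic reads · Benchmarks – vehicle and agonist controls · Replicates – singlicate, one well per test compound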
V1aR counter: agonists of human V1a receptor, primary screen, counter-screen for OXTR agonist project, fluorescence, CHO-V1R cells; Vasopressin V1a receptor (Homo sapiens), P37288; Fluo-8 calcium fluorescence, agonist mode; 0% DMSO, 100% 3 nM vasopressin; activation, % at 3 µM; 320,000 compounds, 0.25% hits;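 active = activation above the mean activation of all tested compounds plus 3 SD, per screening run, cut at about 20% in these data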;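 note: signal is peak over basal fluorescence ratio across a 100 second FLIPR read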
OXTR potentiator: human OXTR potentiators, primary screen, fluorescence, CHO-OTR cells, Fluo-8 calcium. 320,000 compounds, 0.061% hits. Fluo-8 calcium fluorescence, potentiator mode; 0% = oxytocin EC15, 100% = EC100. AID 2445, 2010. activation, % at 3 µM;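 active = activation above that plate's cutoff, the mean activation of tested compounds plus 3 SD, cut at about 6.6% in these data, passing the limit was not always enough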;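 note: 100% uses oxytocin at 75 nM as the full agonist control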
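Material: CHO-OTR cells, human receptor; compound dosing: single dose, 3.0 µM nominal final compound concentration; schedule: 6 min compound pre-incubation at room temperature, 100 s kinetic read; measured by: kinetic Fluo-8 calcium fluorescence; read-out basis: % activation vs EC15 and EC100 oxytocin; controls: EC15 oxytocin alone as 0%, 75 nM oxytocin as 100%; replicates: singlicate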
TAAR1 agonist: human TAAR1 agonists, primary screen, Fluo-8 calcium fluorescence, CHO RD-HGA16 cells. Trace amine-associated receptor 1 (Homo sapiens), Q96RJ0. vehicle wells 0%, saturating PEA agonist 100%. activation, % at 3 µM. 360,000 compounds, 0.99% hits. AID 624467, 2012;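 active = activation above the mean activation of all test compounds in the run plus 3 SD, cut at about 38% in these data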
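Benchmarks: low control DMSO, high control PEA (EC100); System: CHO RD-HGA16 cells carrying human TAAR1 plus Gα16; Detection: Fluo-8 fluorescence, 5 s baseline then 140 s kinetic read; Schedule: 17-24 h plating, Fluo-8 75 min 37 °C, 30 min RT; Read-out basis: % activation from peak over basal fluorescence ratio, DMSO-to-PEA scaled.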
Starred values were filed as active, the others as inactive; / = no result given.

SMILES	OXTR agonist	TAAR1 antagonist	V1aR counter	OXTR potentiator	TAAR1 agonist
Nc1nc(N)c2cc(Sc3cccc(C(F)(F)F)c3)ccc2n1	/	-5	/	/	36
O=C(Nc1nnc(-c2ccccc2)o1)c1nc2ccccc2s1	88*	42	83*	-9	154*
C#CCOCCOCCOCCNc1nc(N2CCN(C(=O)CCCCCCCCCCNC(=O)[C@H]([C@@H](C)CC)n3cc(CCCCCN)nn3)CC2)nc(N2CCN(C(=O)CCCCCCCCCCNC(=O)[C@H](CO)n3cc(CCCCCN)nn3)CC2)n1	22*	/	46*	-18	/
Cc1nc(N2CCCCC2)nc(N2CCCCC2)c1C=O	-2	-28	0	-2	6
CCOC(=O)c1c(C)[nH]c(C(=O)OC(C)C(=O)NCc2ccccc2)c1C (stereo not drawn)	-1	-6	-2	0	-1
Cc1ccc(Cn2c(=N)n(CC(O)COc3ccccc3)c3ccccc32)cc1 (stereo not drawn)	28*	-16	28*	-12	13
O=C(COc1ccc(S(=O)(=O)N2CCCC2)cc1Cl)Nc1ccc2c(c1)OCO2	1	50*	3	-9	10
CCC(=O)c1ccc(OCC(=O)OCC(=O)N2c3ccccc3NC(=O)C2(C)C)cc1	5	52*	9	-15	13
O=C1CCC/C(=N/NC(=O)c2sc3ccccc3c2Cl)C1	12	27	32*	-7	35
O=C(Nc1nc(OCC(F)(F)F)cnc1/C=C\c1ccccc1)c1ccsc1	/	57*	/	/	1
COc1ccc(/C=N/Nc2snc(SC)c2C#N)cc1OC	0	4	0	-9	26
COCCCNC(=O)/C(C#N)=C/c1c(N2CCN(c3cccc(Cl)c3)CC2)nc2c(C)cccn2c1=O	-1	32	1	-19	4
Cc1ccc(C(=O)COC(=O)c2ccc(O)cc2)cc1	2	5	2	-2	4
C=CC[C@@H](CC(=O)N[C@@H](CO)Cc1ccccc1)C(=O)N[C@H](COC(=O)[C@@H](CC=C)CC(=O)OC(C)(C)C)Cc1c[nH]c2ccccc12	-1	39	0	-9	4
O=[N+]([O-])c1ccc(/C=N/Nc2nc(NCc3ccccc3)nc(N3CCOCC3)n2)cc1	-2	-1	-1	2	2
Clc1ccc(Cn2ncc3c(N4CCCCC4)ncnc32)c(Cl)c1	0	78*	0	-12	36
c1ccc(C[C@H]2CNCCN2CCc2cccc3ccccc23)cc1	11	11	4	-10	19
O=C(NCc1nnc(SCC(=O)N2CCCc3ccccc32)n1-c1ccccc1)c1cccc2ccccc12	-2	50*	1	-11	10
C=CCC[C@@H](Cc1ccc(F)cc1)C(=O)OC[C@@H](NC(=O)[C@H](CC=C)CC(=O)N(CCO)Cc1ccccc1)c1ccccc1	6	61*	3	-11	4
CCCCCNC(=O)c1ccc2c(=O)n(CCCOCC)c(=S)[nH]c2c1	0	-14	0	-2	3
COc1ccc(-c2csc(Nc3ccc(S(=O)(=O)Nc4cc(C)on4)cc3)n2)cc1C	-1	49*	0	-13	12
Cc1ccc(N=C(NOCc2ccc(Cl)cc2Cl)c2nonc2N)c(C)c1	1	57*	1	-12	5
Cc1ccc(C)c(N2CCN(C(=O)C3CCCN(S(=O)(=O)c4c(C)noc4C)C3)CC2)c1 (stereo not drawn)	1	53*	4	-7	-1
CN1C(=O)C(C)(C)c2cc(S(=O)(=O)N3CCCC3C(=O)NCc3ccccc3Cl)ccc21 (stereo not drawn)	-1	-5	0	-11	3
CC(=Nc1ccc(O)cc1)c1sc2ccccc2c1O	8	19	7	-12	16
SMILES	OXTR agonist	TAAR1 antagonist	V1aR counter	OXTR potentiator	TAAR1 agonist
CC1(C)OC(=O)C2=C(C[C@@H](CCOCc3ccccc3)O[C@H]2c2ccc(F)cc2)O1	/	-8	/	/	-1
Cc1ccc(SCC(=O)c2cc(C)c(O)c(C)c2)cc1	-2	16	-1	-21	0
CSc1ccc(CN2CCC(N3CCC(C(=O)NC4CC4)CC3)CC2)cc1	/	-28	/	/	2
CC(=O)c1cccc(NC(=O)Nc2cccs2)c1	4	28	6	-21	42*
CN1CCN(C(=O)c2cccn(Cc3ccc(C(F)(F)F)cc3)c2=O)CC1	-1	-5	0	-18	0
CCN1CCN(C(=O)CCCCCn2c(=O)[nH]c3cc(C(=O)OC)ccc3c2=O)CC1	7	1	0	-10	0
Oc1ccc(-c2c(-c3ccsc3)sc3ccccc23)cc1	-1	52*	0	-12	4
CC1(C(=O)NS(=O)(=O)c2cccc(F)c2)CCN1C(=O)C1CCCCC1 (stereo not drawn)	/	-7	/	/	0
COc1ccc(OC)c(-c2cc(C(=O)O)c3cc4ccccc4cc3n2)c1	/	-5	/	/	1
O=C(NCCn1cc(SCC(=O)N2CCOCC2)c2ccccc21)c1c(F)cccc1F	1	28	2	0	7
Cc1ccc(C)c(-c2cc(C(=O)Nc3nccs3)c3ccccc3n2)c1	-2	51*	-1	-6	15
CC(OC(=O)c1cc(-c2cccnc2)nc2ccccc12)C(=O)Nc1ccc2ccccc2c1 (stereo not drawn)	-1	51*	1	-7	9
CCCC(=O)NC1=C(Cl)C(=O)c2ccccc2C1=O	/	52*	/	/	54*
COc1ccccc1CNC(=O)C(=O)Nc1ccc(C(=O)N2CCC(C)CC2)cc1	1	-23	0	-4	-1
Cc1cc(C(=O)COC(=O)c2ccc(Cl)c(S(N)(=O)=O)c2)c(C)n1C1CC1	2	49*	1	-5	10
C#CCOCCOCCOCCNc1nc(N2CCN(C(=O)[C@H](Cc3cc4ccccc4[nH]3)n3cc([C@@H](N)C(C)CC)nn3)CC2)nc(N2CCN(C(=O)[C@H](Cc3cc4ccccc4[nH]3)n3cc([C@@H](N)CC(C)C)nn3)CC2)n1 (stereo partly drawn)	-1	/	0	-10	/
CCC(C)Oc1cc(-c2ccnc(Nc3cccc(Cl)c3)n2)ccn1 (stereo not drawn)	-1	13	-1	-7	11
CC(C)(C)NC(=S)NNC(=O)c1cccc(Br)c1	3	-5	1	-11	0
CC(=O)c1sc(N/N=C\c2ccccc2O)nc1C	3	16	4	-11	42*
Cc1ccc(C(C(=O)NCc2ccccc2)N(Cc2cccs2)C(=O)c2ccc3c(c2)OCCO3)cc1 (stereo not drawn)	1	64*	4	-20	16
CN(C(=O)COC(=O)c1ccc(S(=O)(=O)N2CCCCCC2)cc1)c1ccccc1	/	-10	/	/	1
CC(=O)c1c(O)cc2c3c1OC(C)(C)C1CCC(C)(CC31)O2 (stereo not drawn)	/	52*	/	/	8
CO/N=C(\CS(=O)(=O)Cc1ccc(OC)cc1)c1ccc(Cl)cc1	-1	24	0	-1	43*
COC(=O)c1cc(NC(=S)NCc2ccc(Cl)cc2)cc(C(=O)OC)c1	17	19	14	-10	31
COCOCCn1cc(CN2CCS(=O)(=O)N(Cc3ccc(-c4cccc(CO)c4)cc3)C(C(C)C)C2=O)nn1 (stereo not drawn)	/	2	/	/	5
